High-throughput results deposited in PubChem BioAssay by several laboratories.
AI-2 QS mod = Vibrio harveyi AI-2 quorum sensing modulation | hit rate 0.4% among 300,000 | Vibrio harveyi JMH597 AI-2 luminescence/OD600 ratio, 9 h; hits give low values; strain lacks LuxN and CqsS sensors; 0 = neutral-control median | activity change, % at 7.5 µM; in the data active means activity change below about -75%, passing the limit was not always enough;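 further: luminescence divided by OD600 gain over 9 h not by final OD600 alone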
MsrA act = activates bovine MsrA enzyme | purified bovine MsrA, absorbance read-out | activation, % at 10.6 µM | hit rate 0.3% among 360,000 | AID 602163; in the data active means activation above about 7.5%;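 further: 0% = vehicle and 100% = reference activator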
AHR activator = human AHR activation. P35869. activation, % at 5 µM. AID 2796. hit rate 2.5% among 320,000. AHR-responsive luciferase reporter cells, luminescence; in the data active means activation above about 47%;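 further: 0% = vehicle wells and 100% = reference agonist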
MsrA inhibitor = bovine MsrA inhibition; purified bovine MsrA, absorbance read-out; inhibition, % at 15.5 µM; hit rate 0.75% among 360,000; in the data active means inhibition above about 4.5%;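 further: 0% = vehicle wells with enzyme and 100% = reference inhibitor wells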
TbMetRS inhib = blocks T. brucei methionyl-tRNA synthetase activity. purified T. brucei MetRS, ATP depletion, Kinase-Glo luminescence. inhibition, % at 11.9 µM. hit rate 0.4% among 360,000. AID 624268;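 active means inhibition above a per-plate cutoff of the control wells' mean inhibition plus 3 SD, cut at about 5.5% in these data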;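 further: 0% = DMSO wells median and 100% = median of wells with control inhibitor compound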
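Test system: purified T. brucei MetRS enzyme. Also added: ATP, methionine and E. coli bulk tRNA substrates. Compound: 11.9 µM single point. Schedule: 15 min enzyme-compound preincubation, 2 h reaction, 10 min detection, 25 °C. Signal: luciferase luminescence of residual ATP, Kinase-Glo. Evaluation: percent inhibition versus plate control medians. Controls: DMSO wells, low control.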
m5-HT2A agonist = agonists of mouse serotonin 5-HT2A receptor (HTR2A); P35363; activation, % at 7.6 µM; CHO-K1 mHTR2A beta-arrestin complementation, luminescence; percent of 30 µM serotonin response; AID 624169; hit rate 0.66% among 360,000;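 active means activation above a run cutoff, the mean activation of all tested compounds plus 3 SD, cut at about 14% in these data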;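 further: 0% = plate median of compound wells and 100% = 30 µM serotonin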
Target sequence (P35363 whole entry, looked up): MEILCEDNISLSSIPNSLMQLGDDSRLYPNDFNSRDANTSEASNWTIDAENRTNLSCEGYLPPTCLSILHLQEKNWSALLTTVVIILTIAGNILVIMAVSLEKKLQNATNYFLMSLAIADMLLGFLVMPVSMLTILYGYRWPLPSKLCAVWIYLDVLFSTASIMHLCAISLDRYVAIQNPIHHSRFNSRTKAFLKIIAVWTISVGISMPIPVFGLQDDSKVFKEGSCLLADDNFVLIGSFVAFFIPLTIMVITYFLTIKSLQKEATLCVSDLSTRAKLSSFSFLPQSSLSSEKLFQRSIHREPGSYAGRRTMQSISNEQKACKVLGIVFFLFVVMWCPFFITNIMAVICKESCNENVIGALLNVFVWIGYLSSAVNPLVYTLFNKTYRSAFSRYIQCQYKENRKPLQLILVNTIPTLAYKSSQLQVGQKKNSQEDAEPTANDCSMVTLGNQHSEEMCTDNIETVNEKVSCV
MOR ag counter = activates human mu opioid receptor in HTR2A counterscreen | shares compounds with m5-HT2A agonist | U2OS OPRM1 beta-arrestin PathHunter, luminescence; DMSO 0%, DAMGO 9.3 µM 100% | activation, % at 9.3 µM | hit rate 5.3% among 2,300 | AID 624380;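 active means mean activation above the mean of DMSO-only wells plus 3 SD, cut at about 0.5% in these data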
HTR2A ag conf = confirmation of mouse HTR2A serotonin receptor agonists; shares compounds with m5-HT2A agonist; CHO-K1 PathHunter beta-arrestin recruitment, luminescence; DMSO 0%, 30 µM serotonin 100%; activation, % at 7.6 µM; hit rate 19% among 2,300; AID 624381;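 active means mean activation across triplicates above the hit threshold derived in the original primary screen, cut at about 15% in these data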
Starred values were filed as active, the others as inactive; · = no result shown. Sampled rows, rich in hits. Any-hit rate of the full collection: about 4.4%.

SMILES | AI-2 QS mod | MsrA act | AHR activator | MsrA inhibitor | TbMetRS inhib | m5-HT2A agonist | MOR ag counter | HTR2A ag conf
C/C=C/C(=O)OCC(=O)Nc1nc2ccc(C)cc2s1 | -15 | -1 | 10 | 1 | 0 | 26* | -1 | -4
O=C(Nc1ccc2c(c1)oc1ccccc12)c1ccc2c(c1)OCO2 | 6 | 0 | -5 | 1 | 0 | -6 | · | ·
COc1ccccc1N1CCN(C(=O)CSc2nc3ccccc3[nH]2)CC1 | -7 | -3 | 0 | 0 | 0 | 15* | 0 | 0
C/C(=C\c1ccccc1)CN1CCN(c2ccccc2)CC1 | -55 | 0 | 3 | 2 | -1 | 19* | 0 | 41*
COc1ccc(C(=O)Nc2ccc(OC)c([N+](=O)[O-])c2)cc1Br | -8 | -4 | -13 | 0 | 0 | 24* | -1 | 14
COc1cc2c(cc1OC)CN(C(=O)CCNS(=O)(=O)c1ccccc1F)CC2 | 34 | -5 | 4 | 0 | 0 | 2 | · | ·
N#CC(C#N)=C/C(C#N)=C(/N)N1CCN(c2ccc(Cl)cc2)CC1 | 8 | -6 | -12 | 1 | -1 | 13 | · | ·
CCC(=O)Nc1nnc(SCc2cccc(F)c2)s1 | 12 | -10 | -1 | 0 | -1 | 21* | -1 | -5
O=C1NC(=O)C(Cc2cccc(Oc3ccccc3)c2)S1 (centres undefined) | 40 | -3 | 4 | 0 | 0 | 15* | -1 | 0
O=C(Cc1cccc(C(F)(F)F)c1)NCc1cccc(Cl)c1 | 1 | 2 | 2 | -1 | 4 | 25* | 0 | -6
CC(=O)Nc1ccc(Nc2nc(C)c([N+](=O)[O-])c(N(C)c3ccccc3)n2)cc1 | -13 | -9 | -6 | 0 | 0 | 25* | 0 | -5
O=C([C@H](Cc1ccccc1)NS(=O)(=O)c1ccc(Cl)cc1)N1CC[C@@]2(O)CCCC[C@H]2C1 | 15 | -2 | 1 | 0 | -1 | 17* | -1 | -5
CCCN(CC1CC1)C(=S)NC(=O)c1cc(Br)ccc1Cl | · | -14 | · | 0 | 0 | -7 | · | ·
CN(C)CCN(C)C1CN(C2CCCC2)S(=O)(=O)C1 (centres undefined) | · | 0 | · | 0 | 1 | -6 | · | ·
Fc1ccc(CN2CCN(c3ncccn3)CC2)cc1 | 7 | -3 | -7 | -1 | 0 | 23* | 1.3* | 142*
O=C(CCCN1C(=O)CSc2ncccc21)N1CCN(Cc2ccccc2)CC1 | 7 | 1 | 0 | 0 | 0 | 107* | -1 | -5
COc1ncnc2c1ncn2CCCN(C)Cc1ccco1 | · | -6 | · | 1 | -2 | 1 | · | ·
CC(=O)N1c2ccc(S(=O)(=O)NCCC(=O)Nc3ncccc3C)cc2CC1C (centres undefined) | 20 | -4 | -1 | 0 | 0 | 15* | -1 | -4
Cc1cccc(C)c1NC(=O)NN=C1CCCCC1 | -4 | -1 | 2 | -1 | 0 | 16* | -1 | -3
CC1(S(=O)(=O)O)CC(=O)c2ccccc2C1=O (centres undefined) | -9 | -3 | 2 | 0 | -1 | -5 | · | ·
O=C(N/N=C/C=C/c1ccc2c(c1)OCO2)c1ccc([N+](=O)[O-])cc1 | 1 | -1 | 11 | 0 | 0 | 3 | · | ·
CCOC(=O)C1=C(COC(=O)c2ccc(C)c(S(=O)(=O)N3CCOCC3)c2)NC(=O)NC1C (centres undefined) | · | -5 | · | -1 | 0 | -4 | · | ·
CCN(Cc1ccccc1)C(=O)Cn1cc(S(=O)(=O)NC)c(S(=O)(=O)NC)c1 | 26 | -3 | 0 | 0 | -2 | 16* | 0 | 0
Cc1[nH]c2ccc(C(=O)N3CCN(c4ccccc4Cl)CC3)cc2c1C | 28 | -1 | 2 | 0 | 0 | 2 | · | ·
N/C(=N\OC(=O)Cc1ccccc1[N+](=O)[O-])c1ccccn1 | 23 | -4 | 5 | 0 | 0 | -2 | · | ·
SMILES | AI-2 QS mod | MsrA act | AHR activator | MsrA inhibitor | TbMetRS inhib | m5-HT2A agonist | MOR ag counter | HTR2A ag conf
CCOC(=O)CN1C(=O)N(c2ccc(OC)cc2)[C@H]2CC3c4ccccc4C[C@]3(C)[C@@H](C(=O)N(C)C3CCCCC3)C[C@H]21 (some centres undefined) | · | · | · | 1 | · | · | · | ·
O=C(O)C1CCCCC1C(=O)NCCc1ccccc1 (centres undefined) | 15 | -7 | -3 | 0 | -1 | 15* | 0 | 3
O=C1CC(c2ccccc2)=NN1c1ccccc1 | · | -10 | · | 1 | 1 | 15* | -1 | -2
CCCCN(CC)CCCNC(=O)c1cc2c(-c3ccc(OC)c(OC)c3)nn(C)c2s1 | 11 | -3 | 0 | 2 | -1 | -6 | · | ·
COc1cc(NC(=O)c2ccco2)c(OC)cc1NC(=O)Nc1ccc(Cl)cc1 | 18 | -1 | -3 | 1 | -1 | 15* | 0 | -2
COC(=O)[C@]12C[C@H](CC(=O)N3CCC(c4ccccc4)CC3)C(=O)N(Cc3ccc4c(c3)OCO4)C1=C[C@H](C(C)(C)C)O[C@@H]2C | · | · | · | 0 | · | · | · | ·
NC(=S)N/N=C\c1ccccc1OCc1ccccc1 | 5 | -2 | 33 | 0 | 1 | -4 | · | ·
O=C(NC(CC1=CCCCC1)c1ccccc1)C(F)(F)F (centres undefined) | · | · | · | 0 | · | · | · | ·
CN1C(=O)C(CC(=O)NC2CCCCC2)SC1=Nc1ccccc1 (centres undefined) | 10 | 7 | -1 | 2 | -1 | 23* | -1 | -3
COc1ccccc1NC(=O)CN(Cc1ccco1)C(=O)c1cc(Cl)c(OC)c(OC)c1 | · | 0 | · | -2 | 0 | 5 | · | ·
CC(C)C[C@H](NC(=O)c1[nH]cnc1C(=O)Nc1ccccc1)C(=O)OC(C)(C)C | 19 | -5 | 5 | 0 | 0 | 16* | 0 | -6
COc1ccccc1CCn1cnc(-c2cccc(Br)c2)c1C(C)C | · | · | · | 0 | · | · | · | ·
O=C(N[C@H](C(=O)N1CCC[C@H]1C(=O)NCc1ccccc1)C1CCCCC1)c1ccccc1 | · | · | · | 0 | · | · | · | ·
COC(=O)C1=C(C)N(CC(C)C)C(=S)NC1c1cccc(Br)c1 (centres undefined) | · | · | · | -1 | · | · | · | ·
C(=C\c1ccccc1)/CN1CCN(C(c2cc3ccccc3o2)c2nnnn2Cc2ccccc2)CC1 (centres undefined) | · | -6 | · | 2 | -1 | 2 | · | ·
